Screening data deposited in PubChem by Johns Hopkins Ion Channel Center.
Only some compounds are listed: those with a hit (about 3.5% of all), similar ones and a draw of the others.
MrgX1 ag – agonists of human MrgX1 receptor, primary screen, HEK293 cells, Fluo-4 calcium flux; Mas-related G-protein coupled receptor member X1 (Homo sapiens), Q96LB2; Fluo-4 calcium fluorescence, agonist mode; stronger effect = higher value; B-score at 10 µM; actives 0.44% (n = 310,000); AID 588627, 2011;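 active means calcium response B-score plate-corrected fluorescence ratio at least 3 library SD, with starting fluorescence B-score inside 5 SD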
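Test system: HEK293 cells stably expressing human MrgX1 receptor; amount: 15,000 cells per well; doses: compound delivered in addition one of three; times: overnight plating before 1 h dye loading; detection: Fluo-4 NW calcium-flux fluorescence, kinetic read; read-out basis: B-scored fluorescence response ratio; controls: positive and negative controls per plate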
MrgX1 PAM – positive allosteric modulators of MrgX1, primary screen, HEK293 cells, Fluo-4 calcium flux; actives 0.63% (n = 310,000); B-score at 10 µM; FDSS; stronger effect = higher value; Mas-related G-protein coupled receptor member X1 (Homo sapiens), Q96LB2;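 active means plate-corrected calcium response at least 3 library SD above typical, normal starting fluorescence, not activating the receptor alone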;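 further: compound read alongside a low EC10 to EC30 dose of BAM8-22 agonist; peak minus trough fluorescence over baseline measured at the second addition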
RGS4 act – RGS4 potentiators or activators, primary screen, cell-based, HEK293 M3R inducible RGS4, calcium flux; carbachol calcium flux Fluo4; stronger effect = lower value; B-score at 10 µM; actives 0.92% (n = 310,000); AID 463111, 2010;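 active means B-score of the integrated calcium signal more than 4 SD below the library mean, with starting fluorescence not abnormally high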;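 further: negative B-score means reduced calcium response which marks RGS4 activation or potentiation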
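System – HEK293 FlpIn-TREx cells, stable M3R, doxycycline-inducible RGS4 · Reagent – ECmax carbachol challenge · Times – compound preincubation 20 min at room temperature before agonist · Technique – Fluo4 fluorescence kinetic imaging of calcium · Measure – B score of integrated Fluo4 ratio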
RGS4 inh – RGS4 inhibitors, primary screen, cell-based, HEK293 M3R inducible RGS4, calcium flux; Regulator of G-protein signaling 4 (Homo sapiens), P49798; Fluo-4 calcium flux; stronger effect = higher value; triggered by carbachol at its EC20; B-score at 10 µM; actives 0.45% (n = 310,000); AID 463165, 2010;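 active means B-score, a plate-corrected calcium signal, over three deviations above library mean, with baseline fluorescence within five deviations of library mean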;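 further: RGS4 expression induced by doxycycline in cells with stable M3 receptor; B-score is computed from the integrated fluorescence ratio over baseline after carbachol; higher B-score means a larger calcium signal and so more RGS4 inhibition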
Target sequence (P49798 whole entry, looked up): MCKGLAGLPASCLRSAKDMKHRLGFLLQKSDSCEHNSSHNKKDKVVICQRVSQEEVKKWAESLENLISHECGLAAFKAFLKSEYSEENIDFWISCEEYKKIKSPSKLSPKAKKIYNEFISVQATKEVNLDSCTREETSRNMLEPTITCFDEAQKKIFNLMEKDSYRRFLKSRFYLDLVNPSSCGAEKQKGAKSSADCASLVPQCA
MrgX1 antagonist – antagonists of human MrgX1 receptor, primary screen, HEK293 cells, Fluo-4 calcium flux; Mas-related G-protein coupled receptor member X1 (Homo sapiens), Q96LB2; BAM8-22 antagonism; stronger effect = lower value; B-score at 10 µM; actives 1.3% (n = 310,000); AID 588676, 2011;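 active means calcium-response B-score plate-corrected more than 3 library SD below zero, starting fluorescence within 5 deviations, no agonist response on first addition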;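 further: peak minus trough fluorescence over baseline after final BAM8-22 challenge near maximal dose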
RGS4 act valid – reduced carbachol calcium response, RGS4-induced M3R cells, confirmation, RGS4 activator project, cell-based, HEK293 M3R/RGS4 inducible, calcium flux, duplicate; shares compounds with RGS4 act; inhibition, % at 10 µM; actives 89% (n = 1,100); carbachol calcium flux Fluo4;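 active means inhibition above 3 SD of the buffer control wells, cut at about 41% in these data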;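 further: signal is the integrated peak-minus-minimum Fluo4 fluorescence over baseline ratio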
M3R Ca counter – counter-screen for RGS4 activators: effect in non-induced cells; actives 82% (n = 1,100); shares compounds with RGS4 act; inhibition, % at 10 µM; AID 602283; HEK293 M3R non-induced RGS4, Fluo4 calcium flux; after carbachol challenge at its EC90;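 active means inhibition exceeding 3 SD of buffer-only control wells, cut at about 26% in these data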;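 further: percent drop in integrated peak-minus-baseline over baseline Fluo4 ratio after carbachol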
Active calls of the source: *.

For COC(=O)C1=C(C(=O)OC)[N+]2=C3N(C(=O)NC2(C)C)[C@H](CO)C[C@@]32c3ccccc3N(Cc3ccccc3)[C@@H]12 the results were MrgX1 ag inactive, MrgX1 PAM inactive, RGS4 act inactive, RGS4 inh inactive and MrgX1 antagonist inactive.
Screening CCNC(=O)NC1c2ccccc2CSc2ccccc21 (stereo not given) returned MrgX1 ag inactive, MrgX1 PAM inactive, RGS4 act inactive, RGS4 inh inactive and MrgX1 antagonist inactive.
For Cc1ccc(S(=O)(=O)N2CCC(NC(=O)C3CCCCC3)CC2)cc1 the results were MrgX1 ag inactive, MrgX1 PAM inactive, RGS4 act inactive, RGS4 inh inactive and MrgX1 antagonist inactive.
For CN(C)CCC1Sc2ccccc2Oc2ccccc21 (stereo not given) the results were MrgX1 ag inactive, MrgX1 PAM inactive, RGS4 act -7.6*, RGS4 inh inactive, MrgX1 antagonist inactive, RGS4 act valid 74* and M3R Ca counter 84*.
Clc1cccc(Cl)c1CNc1ccc(N2CCCC2)cc1 was read as MrgX1 ag inactive, MrgX1 PAM inactive, RGS4 act inactive, RGS4 inh inactive and MrgX1 antagonist inactive.
`CCOC(=O)c1cc2sc(C)cc2n1CC(=O)N(CC)CC` gave MrgX1 ag inactive, MrgX1 PAM inactive, RGS4 act inactive, RGS4 inh inactive and MrgX1 antagonist inactive.
Screening Cc1ccc(Sc2ccc(N)cc2C#N)cc1 returned MrgX1 ag inactive, MrgX1 PAM inactive, RGS4 act -8.8*, RGS4 inh inactive, MrgX1 antagonist inactive, RGS4 act valid 83* and M3R Ca counter 42*.
For COc1cccc(OCC(=O)NNC(=S)Nc2ccc(Cl)cc2Cl)c1 the results were MrgX1 ag inactive, MrgX1 PAM inactive, RGS4 act inactive, RGS4 inh inactive and MrgX1 antagonist inactive.
CC(C)n1nc(C(=O)N2CCN(S(=O)(=O)c3cccs3)CC2)c2ccccc2c1=O was read as MrgX1 ag inactive, MrgX1 PAM inactive, RGS4 act inactive, RGS4 inh inactive and MrgX1 antagonist inactive.
`COc1ccc(-n2c(COc3ccc(Cl)cc3)nnc2SCc2ccc(C#N)cc2)cc1` gave MrgX1 ag inactive, MrgX1 PAM inactive, RGS4 act inactive, RGS4 inh inactive and MrgX1 antagonist inactive.
For CSc1n[nH]c(NC2=CC(=O)CCC2)n1 the results were MrgX1 ag inactive, MrgX1 PAM inactive, RGS4 act -7.7*, RGS4 inh inactive, MrgX1 antagonist inactive, RGS4 act valid 0 and M3R Ca counter 0.
Cc1nc(-c2ccc(S(=O)(=O)Oc3ccc(Cl)cc3Cl)s2)cs1 was read as MrgX1 ag inactive, MrgX1 PAM inactive, RGS4 act -8.4*, RGS4 inh inactive, MrgX1 antagonist inactive, RGS4 act valid 89* and M3R Ca counter 71*.
For O=C(NC(=S)Nc1ccccc1N1CCN(C(=O)c2ccccc2)CC1)c1ccccc1F the results were MrgX1 ag inactive, MrgX1 PAM inactive, RGS4 act -8*, RGS4 inh inactive, MrgX1 antagonist inactive, RGS4 act valid 68* and M3R Ca counter 0.
For O=C(N/N=C/c1cccnc1)c1cc(Br)ccc1O the results were MrgX1 ag inactive, MrgX1 PAM inactive, RGS4 act inactive, RGS4 inh inactive and MrgX1 antagonist inactive.
